Consider 23 compounds from ChEMBL document CHEMBL3751780, “Rational design, synthesis and in vitro evaluation of allylidene hydrazinecarboximidamide derivatives as BACE-1 inhibitors” (Bioorg Med Chem Lett, 2016).

The target of data set [1] is T1, Beta-secretase 1 (Homo sapiens, UniProt P56817). The experiment in a line: Inhibition of human BACE1 (1 to 460 residues) using APP-based peptide as substrate at 10 uM incubated for 60 mins by FRET analysis. In a few lines:
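Measured by FRET. Test compounds were screened at one fixed concentration and reported as percent inhibition, given as mean ± SD of triplicate experiments performed independently.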

The nature of data set [2]: Cytotoxicity against human […] cells at 10 uM after 24 hrs by MTT assay. Type of data set: cell-based. In general terms: Tetrazolium dyes change colour on reduction, which living cells bring about.
The target of data set [3] is T1, Beta-secretase 1. The experiment in a line: Inhibition of human BACE1 (1 to 460 residues) using APP-based peptide as substrate incubated for 60 mins by FRET analysis.

Active and inactive are the calls of the source. The calls are words filed in the database; no cut-off is given here.

T1 sequence (P56817 whole entry, the tested form may be a part): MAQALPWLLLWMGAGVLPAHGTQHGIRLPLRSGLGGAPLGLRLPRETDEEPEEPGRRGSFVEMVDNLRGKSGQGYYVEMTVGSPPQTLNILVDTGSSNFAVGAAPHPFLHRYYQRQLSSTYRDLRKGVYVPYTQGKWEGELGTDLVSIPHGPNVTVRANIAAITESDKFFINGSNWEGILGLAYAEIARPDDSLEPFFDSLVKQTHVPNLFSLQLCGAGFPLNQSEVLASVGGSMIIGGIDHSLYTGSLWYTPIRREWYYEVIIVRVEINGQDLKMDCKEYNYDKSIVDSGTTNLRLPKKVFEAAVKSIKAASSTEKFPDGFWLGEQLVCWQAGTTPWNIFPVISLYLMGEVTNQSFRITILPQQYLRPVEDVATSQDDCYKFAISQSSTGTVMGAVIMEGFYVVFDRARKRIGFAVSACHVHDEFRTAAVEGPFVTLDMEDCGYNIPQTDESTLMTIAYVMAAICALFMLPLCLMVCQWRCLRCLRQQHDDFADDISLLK

Broadly, the inhibition is the change of the read-out against control, counted positive when it falls. Consider `COc1ccc(/C=C/C(=N/NC(=N)N)c2cccc([N+](=O)[O-])c2)cc1OC`, for which the inhibition on Beta-secretase 1 [1] was determined as 45.8%. The Activity result in data set [2] was “Non-toxic”.
The like results for `COc1ccc(C(/C=C/c2cc(OC)ccc2OC)=N\NC(=N)N)cc1` were, in that order, 10.3% and “Non-toxic”.
The like results for `CN(C)c1ccc(/C=C/C(=N/NC(=N)N)c2ccc([N+](=O)[O-])cc2)cc1` were, in that order, 23.9% and “Non-toxic”.
As a reminder, the IC50 is the point on the concentration scale where inhibition reaches its midpoint. On to `COc1ccc(/C=C/C(=N/NC(=N)N)c2ccc(Cl)cc2)cc1OC`, for which the inhibition at Beta-secretase 1 [1] was 78.2%. In addition, the Activity entry in data set [2] is on record as “Non-toxic”. Besides, half-maximal inhibition on Beta-secretase 1 [3] (IC50) required 6.42 µM.
Take `N=C(N)N/N=C(/C=C/c1cccc([N+](=O)[O-])c1)c1cccc(Br)c1`: the inhibition against Beta-secretase 1 [1] was 10.8%. Besides, the Activity result in data set [2] is recorded as “Non-toxic”.
On to `CN(C)c1ccc(/C=C/C(=N/NC(=N)N)c2ccccc2)cc1`, for which the inhibition result on Beta-secretase 1 [1] is “inactive”. Also, the Activity entry in data set [2] is “Non-toxic”.
On the same counts, the results for `N=C(N)N/N=C(/C=C/c1cccc([N+](=O)[O-])c1)c1ccc([N+](=O)[O-])cc1` are 62.1% and “Non-toxic”.
For `N=C(N)N/N=C(/C=C/c1ccccc1)c1cccc(O)c1`, the Activity result in data set [2] is “Non-toxic”.
For the compound `COc1ccc(/C=C/C(=N/NC(=N)N)c2cccc(Br)c2)cc1OC`, the inhibition on Beta-secretase 1 [1] was 25.9%. Further, the Activity entry in data set [2] is on record as “Non-toxic”.
The like results for `CN(C)c1ccc(/C=C/C(=N/NC(=N)N)c2cccc([N+](=O)[O-])c2)cc1` were, in that order, 28% and “Non-toxic”.
Regarding `N=C(N)N/N=C(/C=C/c1ccccc1)c1ccccc1`, on Beta-secretase 1 [1], the inhibition was 10.8%. Also, the Activity result in data set [2] was “Non-toxic”.
The like results for `COc1ccc(OC)c(/C=C/C(=N/NC(=N)N)c2ccccc2)c1` were, in that order, 32.6% and “Non-toxic”.
On the same counts, the results for `Cc1ccc(C(/C=C/c2ccc(N(C)C)cc2)=N\NC(=N)N)cc1` are 10.8% and “Non-toxic”.
In turn, `N=C(N)N/N=C(/C=C/c1ccccc1)c1cccc([N+](=O)[O-])c1` gave an inhibition on Beta-secretase 1 [1] of 23.4%. Further, the Activity entry in data set [2] is “Non-toxic”.
On the same counts, the results for `N=C(N)N/N=C(/C=C/c1cccc([N+](=O)[O-])c1)c1ccc(Cl)cc1Cl` are 5.4% and “Non-toxic”.
On the same counts, the results for `COc1ccc(/C=C/C(=N/NC(=N)N)c2ccc(Cl)cc2Cl)cc1OC` are 21.8% and “Non-toxic”.
The compound `COc1ccc(/C=C/C(=N/NC(=N)N)c2ccc([N+](=O)[O-])cc2)cc1OC` returned an inhibition on Beta-secretase 1 [1] of 61.2%. In addition, the Activity result in data set [2] was “Non-toxic”.
For the compound `COc1ccc(C(/C=C/c2cccc([N+](=O)[O-])c2)=N\NC(=N)N)cc1`, on Beta-secretase 1 [1], the inhibition was found to be 11%. Further, in data set [2], the Activity result is reported as “Non-toxic”.
On the same counts, the results for `COc1ccc(/C=C/C(=N/NC(=N)N)c2ccccc2)cc1OC` are 42.1% and “Non-toxic”.
The like results for `N=C(N)N/N=C(/C=C/c1ccccc1)c1ccc([N+](=O)[O-])cc1` were, in that order, 13.5% and “Non-toxic”.
The like results for `N=C(N)N/N=C(/C=C/c1cccc([N+](=O)[O-])c1)c1ccccc1` were, in that order, 47.9% and “Non-toxic”.
With `N=C(N)N/N=C(/C=C/c1ccccc1)c1ccc(Cl)cc1`, the inhibition against Beta-secretase 1 [1] was 18%. Moreover, in data set [2], the Activity result is recorded as “Non-toxic”.
On the same counts, the results for `COc1ccc(OC)c(/C=C/C(=N/NC(=N)N)c2cccc(Br)c2)c1` are 23.9% and “Non-toxic”.
